Experimental data as given in ChEMBL document CHEMBL4325909, “Synthesis and evaluation of chalcone analogues containing a 4-oxoquinazolin-2-yl group as potential anti-tumor agents” (Eur J Med Chem, 2019).
Calls of active or inactive are those of the source. No cut-off for these calls is given here.

Tests used:
[1] = system: MCF-10A; test: Induction of apoptosis in human MCF10A cells assessed as necrotic cells at 1 uM after 12 hrs by annexin V-FITC/propidium iodide staining-based flow cytometry method (reference value: 0.57%); format: cell-based
Procedure, shortened: (§1)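 Cells were stained with Annexin V-FITC/PI and gated by flow cytometry into live, early apoptotic, late apoptotic and necrotic quadrants. Apoptotic fraction is early plus late, mean ± SD of three independent experiments.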

[2] = system: HCT-116; test: Induction of mitochondrial membrane depolarization in human HCT116 cells at 1 uM after 12 hrs by JC-1 staining based fluorescence microscopic analysis; format: functional, cell-based
[3] = system: MCF-10A; test: Induction of apoptosis in human MCF10A cells after 12 hrs by annexin V-FITC/propidium iodide staining-based flow cytometry method; format: cell-based; procedure, shortened: as §1
[4] = Induction of apoptosis in human MCF10A cells assessed as viable cells at 1 uM after 12 hrs by annexin V-FITC/propidium iodide staining-based flow cytometry method (reference value: 95.4%); format: cell-based, MCF-10A; conditions: read-out: Activity; procedure, shortened: as §1
[5] = system: HCT-116; test: Induction of apoptosis in human HCT116 cells assessed as viable cells at 1 uM after 12 hrs by annexin V-FITC/propidium iodide staining-based flow cytometry method (reference value: 86.0%); format: functional; conditions: HCT-116, 12 h, read-out: Activity
[6] = system: HCT-116; test: Induction of apoptosis in human HCT116 cells assessed as late apoptotic cells at 1 uM after 12 hrs by annexin V-FITC/propidium iodide staining-based flow cytometry method (reference value: 5.4%); format: functional
[7] = system: HCT-116; test: Induction of apoptosis in human HCT116 cells after 12 hrs by annexin V-FITC/propidium iodide staining-based flow cytometry method; format: functional, cell-based
[8] = system: HCT-116; test: Induction of apoptosis in human HCT116 cells at 1 uM after 12 hrs by acridine orange/ethidium bromide staining-based fluorescence microscopic analysis; format: functional, cell-based
[9] = system: HCT-116; test: Induction of apoptosis in human HCT116 cells assessed as early apoptotic cells at 1 uM after 12 hrs by annexin V-FITC/propidium iodide staining-based flow cytometry method (reference value: 3.8%); format: functional
[10] = system: HCT-116; test: Induction of apoptosis in human HCT116 cells assessed as necrotic cells at 1 uM after 12 hrs by annexin V-FITC/propidium iodide staining-based flow cytometry method (reference value: 4.8%); format: functional
[11] = system: HCT-116; test: Induction of reactive oxygen species generation in human HCT116 cells assessed as increase in mitochondrial superoxide generation at 1 uM after 12 hrs by MitoSOX red dye-based fluorescence microscopic analysis; format: functional, cell-based
[12] = system: MCF-10A; test: Induction of apoptosis in human MCF10A cells assessed as early apoptotic cells at 1 uM after 12 hrs by annexin V-FITC/propidium iodide staining-based flow cytometry method (reference value: 0.20%); format: cell-based; procedure, shortened: as §1
[13] = system: HCT-116; test: Induction of apoptosis in human HCT116 cells accumulation of cleaved caspase-9 level at 2 times IC50 after 8 hrs by Western blot analysis; format: functional, cell-based
Procedure, shortened: (§2)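 Whole lysates in SDS/β-mercaptoethanol sample buffer run on 4–18% gradient SDS-PAGE and transferred to PVDF. Blocked in 5% milk/PBST, primary antibodies overnight at 4 °C, HRP secondaries 1 h. β-actin served as loading reference.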

[14] = system: HCT-116; test: Induction of apoptosis in human HCT116 cells assessed as necrotic cells at 1 times IC50 after 24 hrs by annexin V-FITC/propidium iodide staining-based flow cytometry method (reference value: 4.8%); format: functional
[15] = system: HCT-116; test: Induction of apoptosis in human HCT116 cells assessed as viable cells at 1 times IC50 after 24 hrs by annexin V-FITC/propidium iodide staining-based flow cytometry method (reference value: 86.0%); format: functional
[16] = system: MCF-10A; test: Induction of apoptosis in human MCF10A cells assessed as early apoptotic cells at 1 times IC50 after 24 hrs by annexin V-FITC/propidium iodide staining-based flow cytometry method (reference value: 0.20%); format: cell-based
[17] = system: HCT-116; test: Induction of apoptosis in human HCT116 cells after 24 hrs by annexin V-FITC/propidium iodide staining-based flow cytometry method; format: functional, cell-based
[18] = system: MCF7; test: Cytotoxicity against human MCF7 cells assessed as reduction in cell viability at 20 uM after 72 hrs by MTS assay relative to control; format: functional
Procedure, shortened: (§3)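 Cells grown in DMEM with 10% FBS at 37 °C, 5% CO2, exposed to 20 μM for 72 h. Proliferation read by MTS and inhibition expressed relative to vehicle. ≥50% inhibition counted as active. Triplicate wells, three independent experiments.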

[19] = system: HCT-116; test: Induction of apoptosis in human HCT116 cells assessed as early apoptotic cells at 2 times IC50 after 24 hrs by annexin V-FITC/propidium iodide staining-based flow cytometry method (reference value: 3.8%); format: functional
[20] = system: MCF-10A; test: Induction of apoptosis in human MCF10A cells assessed as late apoptotic cells at 1 times IC50 after 24 hrs by annexin V-FITC/propidium iodide staining-based flow cytometry method (reference value: 3.81%); format: cell-based
[21] = system: MCF-10A; test: Cytotoxicity against human MCF10A cells assessed as reduction in cell viability after 72 hrs by MTS assay; format: cell-based
Procedure, shortened: (§4)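 MTS (CellTiter 96 AQueous One) proliferation read after 72 h of exposure across a concentration range. IC50 is the concentration giving 50% proliferation inhibition. Triplicate determinations in three independent experiments, mean ± SD.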

[22] = system: HT-29; test: Cytotoxicity against human HT-29 cells assessed as reduction in cell viability after 72 hrs by MTS assay; format: functional, cell-based; conditions: HT-29, 72 h; procedure, shortened: as §4
[23] = system: HCT-116; test: Cell cycle arrest in human HCT116 cells assessed as increase in accumulation of cells at sub-G1 phase after 24 hrs by propidium iodide staining-based flow cytometry method; format: functional
[24] = system: HCT-116; test: Induction of reactive oxygen species generation in human HCT116 cells assessed as increase in mitochondrial superoxide generation at 1 to 2 times IC50 after 24 hrs by MitoSOX red dye-based fluorescence microscopic analysis; format: functional, cell-based
[25] = system: HCT-116; test: Induction of apoptosis in human HCT116 cells assessed as early apoptotic cells at 1 times IC50 after 24 hrs by annexin V-FITC/propidium iodide staining-based flow cytometry method (reference value: 3.8%); format: functional
[26] = system: HCT-116; test: Cytotoxicity against human HCT116 cells assessed as reduction in cell viability after 72 hrs by MTS assay; format: functional, cell-based; conditions: HCT-116, 72 h
Procedure, shortened: (§5)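 Cells kept in DMEM with 10% FBS at 37 °C, 5% CO2. Proliferation read by MTS (CellTiter 96 AQueous One) 72 h after exposure across a concentration range. IC50 is the concentration giving 50% proliferation inhibition. Triplicate wells, three independent experiments, mean ± SD.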

[27] = system: MCF-10A; test: Induction of apoptosis in human MCF10A cells assessed as early apoptotic cells at 2 times IC50 after 24 hrs by annexin V-FITC/propidium iodide staining-based flow cytometry method (reference value: 0.20%); format: cell-based
[28] = system: HCT-116; test: Induction of apoptosis in human HCT116 cells assessed as viable cells at 2 times IC50 after 24 hrs by annexin V-FITC/propidium iodide staining-based flow cytometry method (reference value: 86.0%); format: functional
[29] = system: HCT-116; test: Induction of apoptosis in human HCT116 cells accumulation of cleaved PARP1 level at 2 times IC50 after 12 hrs by Western blot analysis; format: functional, cell-based; procedure, shortened: as §2
[30] = Selectivity index, ratio of IC50 for human MCF10A cells to IC50 for human MCF7 cells; format: toxicity; conditions: MCF10A cells versus MCF7 cells, read-out: Ratio IC50
[31] = system: HCT-116; test: Induction of apoptosis in human HCT116 cells accumulation of cleaved caspase-7 level at 2 times IC50 after 12 hrs by Western blot analysis; format: functional, cell-based; procedure, shortened: as §2
[32] = system: HCT-116; test: Induction of apoptosis in human HCT116 cells accumulation of cleaved caspase-3 level at 2 times IC50 after 12 hrs by Western blot analysis; format: functional, cell-based; procedure, shortened: as §2
[33] = system: HCT-116; test: Induction of mitochondrial membrane depolarization in human HCT116 cells at 2 times IC50 after 24 hrs by JC-1 staining based fluorescence microscopic analysis; format: functional, cell-based
Procedure, shortened: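 HCT-116 cells exposed at 2× IC50 for 24 h, washed, then stained with JC-1 in fresh medium for 20 min at 37 °C and rinsed. Red aggregates and green monomers imaged by fluorescence microscopy at 40×.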

[34] = system: MDA-MB-231; test: Cytotoxicity against human MDA-MB-231 cells assessed as reduction in cell viability after 72 hrs by MTS assay; format: functional, cell-based; conditions: MDA-MB-231, 72 h; procedure, shortened: as §4
[35] = system: HeLa; test: Cytotoxicity against human HeLa cells assessed as reduction in cell viability after 72 hrs by MTS assay; format: functional, cell-based; procedure, shortened: as §4
[36] = system: MCF-10A; test: Induction of apoptosis in human MCF10A cells assessed as late apoptotic cells at 2 times IC50 after 24 hrs by annexin V-FITC/propidium iodide staining-based flow cytometry method (reference value: 3.81%); format: cell-based
[37] = Induction of apoptosis in human MCF10A cells assessed as viable cells at 2 times IC50 after 24 hrs by annexin V-FITC/propidium iodide staining-based flow cytometry method (reference value: 95.4%); format: cell-based, MCF-10A; conditions: read-out: Activity
[38] = system: MCF-10A; test: Induction of apoptosis in human MCF10A cells assessed as necrotic cells at 1 times IC50 after 24 hrs by annexin V-FITC/propidium iodide staining-based flow cytometry method (reference value: 0.57%); format: cell-based
[39] = system: HCT-116; test: Cytotoxicity against human HCT116 cells assessed as reduction in cell viability at 20 uM after 72 hrs by MTS assay relative to control; format: functional; procedure, shortened: as §3
[40] = system: HCT-116; test: Induction of apoptosis in human HCT116 cells after 24 hrs by acridine orange/ethidium bromide staining-based fluorescence microscopic analysis; format: functional, cell-based
[41] = system: MCF-10A; test: Induction of apoptosis in human MCF10A cells assessed as necrotic cells at 2 times IC50 after 24 hrs by annexin V-FITC/propidium iodide staining-based flow cytometry method (reference value: 0.57%); format: cell-based
[42] = system: HCT-116; test: Induction of apoptosis in human HCT116 cells assessed as late apoptotic cells at 1 times IC50 after 24 hrs by annexin V-FITC/propidium iodide staining-based flow cytometry method (reference value: 5.4%); format: functional
[43] = system: HCT-116; test: Induction of apoptosis in human HCT116 cells assessed as necrotic cells at 2 times IC50 after 24 hrs by annexin V-FITC/propidium iodide staining-based flow cytometry method (reference value: 4.8%); format: functional
[44] = system: MCF7; test: Cytotoxicity against human MCF7 cells assessed as reduction in cell viability after 72 hrs by MTS assay; format: functional, cell-based; conditions: MCF7, 72 h; procedure, shortened: as §5
[45] = Induction of apoptosis in human MCF10A cells assessed as viable cells at 1 times IC50 after 24 hrs by annexin V-FITC/propidium iodide staining-based flow cytometry method (reference value: 95.4%); format: cell-based, MCF-10A; conditions: read-out: Activity
[46] = system: A549; test: Cytotoxicity against human A549 cells assessed as reduction in cell viability after 72 hrs by MTS assay; format: functional, cell-based; conditions: A549, 72 h; procedure, shortened: as §4
[47] = system: HCT-116; test: Induction of apoptosis in human HCT116 cells accumulation of cleaved caspase-9 level at 2 times IC50 after 12 hrs by Western blot analysis; format: functional, cell-based; procedure, shortened: as §2
[48] = system: MCF-10A; test: Induction of apoptosis in human MCF10A cells after 24 hrs by annexin V-FITC/propidium iodide staining-based flow cytometry method; format: cell-based
[49] = system: HCT-116; test: Induction of apoptosis in human HCT116 cells assessed as late apoptotic cells at 2 times IC50 after 24 hrs by annexin V-FITC/propidium iodide staining-based flow cytometry method (reference value: 5.4%); format: functional

## CN[C@@H]1C[C@H]2O[C@@](C)([C@@H]1OC)n1c3ccccc3c3c4c(c5c6ccccc6n2c5c31)C(=O)NC4 [STAUROSPORINE]
[1]
  Activity: 1.22%
[2]
  Activity: Active
[3]
  Activity: Dose-dependent effect
[4]
  viability at 12 h, 1 µM: 85.6%
[5]
  viability at 1 µM: 63.1%
[6]
  Activity: 8.4%
[7]
  Activity: Dose-dependent effect
[8]
  Activity: Active
[9]
  Activity: 25.6%
[10]
  Activity: 3%
[11]
  Activity: Active
[12]
  Activity: 2.18%

## COc1ccc(OC)c(C(=O)/C=C/c2nc3ccccc3c(=O)[nH]2)c1
[13]
  Activity: Active
[14]
  Activity: 8.9%
[15]
  Activity: 78.2%
[16]
  Activity: 0.3%
[17]
  Activity: Dose-dependent effect
[18]
  Activity: >=50%
[19]
  Activity: 6.9%
[20]
  Activity: 4.67%
[21]
  IC50: 9.81 µM
[22]
  IC50: 6.18 µM
[23]
  Activity: Dose-dependent effect
[24]
  Activity: Active
[25]
  Activity: 2.1%
[26]
  IC50: 3.56 µM
[27]
  Activity: 1.19%
[28]
  Activity: 54.3%
[29]
  Activity: Active
[30]
  selectivity ratio: > 2
[31]
  Activity: Active
[32]
  Activity: Active
[33]
  Activity: Active
[34]
  IC50: 10.6 µM
[35]
  IC50: 8.37 µM
[36]
  Activity: 5.38%
[37]
  viability at 24 h, 2 times IC50: 92.6%
[38]
  Activity: 0.62%
[39]
  Activity: >=50%
[40]
  Activity: Dose-dependent effect
[41]
  Activity: 0.87%
[42]
  Activity: 10.8%
[43]
  Activity: 9.7%
[44]
  IC50: 4.08 µM
[45]
  viability at 24 h, 1 times IC50: 94.4%
[46]
  IC50: 12.7 µM
[47]
  Activity: Active
[48]
  Activity: Dose-dependent effect
[49]
  Activity: 29.1%
